Assay results from ChEMBL document CHEMBL4038306, “Development of an Aryloxazole Class of Hepatitis C Virus Inhibitors Targeting the Entry Stage of the Viral Replication Cycle” (J Med Chem, 2017).

Experiments:
[1] = Tmax in CD-1 mouse liver at 1 mg/kg, ip administered as single dose after 24 hrs by UPLC-MS/MS method; format: ADME, organism-based
In short: (§1)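 Adult male CD-1 mice (25–39 g), one i.p. dose of 0.1, 1 or 10 mg/kg. […] Drug levels measured by UPLC–MS/MS and reported as means ± SEM. […] Serum ALT was also monitored.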

[2] = Drug uptake in CD-1 mouse liver at 1 mg/kg, ip administered as single dose after 24 hrs by UPLC-MS/MS method; format: ADME, organism-based; details: read-out: Drug uptake; in short: as §1
[3] = Cmax in CD-1 mouse liver at 0.1 mg/kg, ip administered as single dose after […] by UPLC-MS/MS method; format: ADME, organism-based; design: dose 0.1 mg/kg, route intraperitoneal
[4] = Ratio of AUClast in CD-1 mouse liver to plasma at 0.1 mg/kg, ip administered as single dose after 24 hrs; format: ADME, organism-based; details: read-out: Ratio AUC
In short: (§2)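 Adult male CD-1 mice (25–39 g), n = 3 per sampling time point, given one i.p. dose (0.1, 1 or 10 mg/kg). Plasma and liver levels measured by UPLC–MS/MS. […] Serum ALT was monitored alongside.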

[5] = AUClast in CD-1 mouse plasma at 10 mg/kg, ip administered as single dose after 24 hrs by UPLC-MS/MS method; format: ADME, organism-based; in short: as §1
[6] = AUClast in CD-1 mouse plasma at 0.1 mg/kg, ip administered as single dose after 24 hrs by UPLC-MS/MS method; format: ADME, organism-based; in short: as §1
[7] = AUClast in CD-1 mouse plasma at 0.1 mg/kg, ip administered as single dose after […] by UPLC-MS/MS method; format: ADME, organism-based
[8] = Cmax in CD-1 mouse plasma at 1 mg/kg, ip administered as single dose after 24 hrs by UPLC-MS/MS method; format: ADME, organism-based; design: dose 1 mg/kg, route intraperitoneal; in short: as §1
[9] = Permeability of the compound by PAMPA; format: physicochemical; details: read-out: permeability
In short: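 Passive diffusion measured by stirred double-sink PAMPA; permeability expressed in 10⁻⁶ cm/s.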

[10] = test system: Plasma; assay: AUC (infinity) in CD-1 mouse plasma at 0.1 mg/kg, ip administered as single dose after […] by UPLC-MS/MS method; format: ADME, organism-based; design: dose 0.1 mg/kg, time infinity, route intraperitoneal; details: in vivo
[11] = test system: Plasma; assay: Cmax in CD-1 mouse plasma at 0.1 mg/kg, ip administered as single dose after […] by UPLC-MS/MS method; format: ADME, organism-based; design: dose 0.1 mg/kg, route intraperitoneal; details: in vivo
[12] = Cmax in CD-1 mouse liver at 10 mg/kg, ip administered as single dose after 24 hrs by UPLC-MS/MS method; format: ADME, organism-based; design: dose 10 mg/kg, route intraperitoneal; in short: as §1
[13] = Drug uptake in CD-1 mouse liver at 0.1 mg/kg, ip administered as single dose after 5 mins by UPLC-MS/MS method; format: ADME, organism-based; details: read-out: Drug uptake; in short: as §1
[14] = AUClast in CD-1 mouse liver at 10 mg/kg, ip administered as single dose after 24 hrs by UPLC-MS/MS method; format: ADME, organism-based; in short: as §1
[15] = Tmax in CD-1 mouse liver at 0.1 mg/kg, ip administered as single dose after […] by UPLC-MS/MS method; format: ADME, organism-based
[16] = Tmax in CD-1 mouse liver at 0.1 mg/kg, ip administered as single dose after 24 hrs by UPLC-MS/MS method; format: ADME, organism-based; in short: as §1
[17] = Ratio of AUClast in CD-1 mouse liver to plasma at 1 mg/kg, ip administered as single dose after 24 hrs; format: ADME, organism-based; details: read-out: Ratio AUC; in short: as §2
[18] = Tmax in CD-1 mouse plasma at 0.1 mg/kg, ip administered as single dose after 24 hrs by UPLC-MS/MS method; format: ADME, organism-based; in short: as §1
[19] = Tmax in CD-1 mouse plasma at 1 mg/kg, ip administered as single dose after 24 hrs by UPLC-MS/MS method; format: ADME, organism-based; in short: as §1
[20] = Cmax in CD-1 mouse liver at 0.1 mg/kg, ip administered as single dose after 24 hrs by UPLC-MS/MS method; format: ADME, organism-based; design: dose 0.1 mg/kg, route intraperitoneal; in short: as §1
[21] = Cmax in CD-1 mouse plasma at 10 mg/kg, ip administered as single dose after 24 hrs by UPLC-MS/MS method; format: ADME, organism-based; design: dose 10 mg/kg, route intraperitoneal; in short: as §1
[22] = Ratio of Cmax in CD-1 mouse liver to plasma at 1 mg/kg, ip administered as single dose after 24 hrs; format: ADME, organism-based
In short: (§3)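 Adult male CD-1 mice (25–39 g) received one intraperitoneal dose. Plasma and liver were sampled at set time points, n = 3 mice per time point. Compound levels were measured by UPLC–MS/MS.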

[23] = Cmax in CD-1 mouse liver at 1 mg/kg, ip administered as single dose after 24 hrs by UPLC-MS/MS method; format: ADME, organism-based; design: dose 1 mg/kg, route intraperitoneal; in short: as §1
[24] = Ratio of AUClast in CD-1 mouse liver to plasma at 0.1 mg/kg, ip administered as single dose after […]; format: ADME, organism-based; details: read-out: Ratio AUC
[25] = AUClast in CD-1 mouse liver at 1 mg/kg, ip administered as single dose after 24 hrs by UPLC-MS/MS method; format: ADME, organism-based; in short: as §1
[26] = Tmax in CD-1 mouse liver at 10 mg/kg, ip administered as single dose after 24 hrs by UPLC-MS/MS method; format: ADME, organism-based; in short: as §1
[27] = Tmax in CD-1 mouse plasma at 10 mg/kg, ip administered as single dose after 24 hrs by UPLC-MS/MS method; format: ADME, organism-based; in short: as §1
[28] = Ratio of AUClast in CD1 mouse liver to plasma at 10 mg/kg, ip administered as single dose after 24 hrs; format: ADME, organism-based; details: CD-1, mouse, read-out: Ratio AUC; in short: as §2
[29] = Ratio of Cmax in CD-1 mouse liver to plasma at 10 mg/kg, ip administered as single dose after 24 hrs; format: ADME, organism-based; in short: as §3
[30] = AUClast in CD-1 mouse plasma at 1 mg/kg, ip administered as single dose after 24 hrs by UPLC-MS/MS method; format: ADME, organism-based; in short: as §1
[31] = Ratio of Cmax in CD-1 mouse liver to plasma at 0.1 mg/kg, ip administered as single dose after 24 hrs; format: ADME, organism-based; in short: as §3
[32] = AUClast in CD-1 mouse liver at 0.1 mg/kg, ip administered as single dose after 24 hrs by UPLC-MS/MS method; format: ADME, organism-based; in short: as §1
[33] = Cmax in CD-1 mouse plasma at 0.1 mg/kg, ip administered as single dose after 24 hrs by UPLC-MS/MS method; format: ADME, organism-based; design: dose 0.1 mg/kg, route intraperitoneal; in short: as §1
[34] = Ratio of Cmax in CD-1 mouse liver to plasma at 0.1 mg/kg, ip administered as single dose after […]; format: ADME, organism-based; details: liver and plasma
[35] = Ratio of AUC (infinity) in CD-1 mouse liver to plasma at 0.1 mg/kg, ip administered as single dose after […]; format: ADME, organism-based; details: read-out: Ratio AUC
[36] = AUClast in CD-1 mouse liver at 0.1 mg/kg, ip administered as single dose after […] by UPLC-MS/MS method; format: ADME, organism-based
[37] = test system: Plasma; assay: Tmax in CD-1 mouse plasma at 0.1 mg/kg, ip administered as single dose after […] by UPLC-MS/MS method; format: ADME, organism-based; details: in vivo

SMILES: Cc1oc(-c2ccc(Cl)c(Cl)c2)nc1CN1CCC(C(=O)NCCCN2C[C@H](C)C[C@H](C)C2)CC1
- Tmax [1]: 4 h
- concentration at 24 h [2]: 3330 to 9820 nM
- Cmax at […] [3]: 1110 nM
- Kp at 24 h [4]: 399
- AUC(0-t) at 24 h [5]: 17.6 µM·h
- AUC(0-t) at 24 h [6]: 0.0494 µM·h
- AUC(0-t) at […] [7]: 0.117 µM·h
- Cmax [8]: 146 nM
- Papp [9]: 522 ×10⁻⁶ cm/s
- AUC [10]: 0.0639 µM·h
- Cmax [11]: 8.76 nM
- Cmax [12]: 34500 nM
- concentration at 5 min [13]: 390 nM
- AUC(0-t) at 24 h [14]: 719 µM·h
- Tmax at […] [15]: 7 h
- Tmax [16]: 7 h
- Kp at 24 h [17]: 224
- Tmax [18]: 4.98 min
- Tmax [19]: 0.25 h
- Cmax [20]: 1110 nM
- Cmax [21]: 4740 nM
- Kp at 24 h [22]: 67
- Cmax [23]: 9820 nM
- Kp at […] [24]: 448
- AUC(0-t) at 24 h [25]: 197 µM·h
- Tmax [26]: 7 h
- Tmax [27]: 4.98 min
- Kp at 24 h [28]: 41
- Kp at 24 h [29]: 7
- AUC(0-t) at 24 h [30]: 0.88 µM·h
- Kp at 24 h [31]: 126
- AUC(0-t) at 24 h [32]: 19.7 µM·h
- Cmax [33]: 8.76 nM
- Kp at […] [34]: 126
- Kp at […] [35]: 510
- AUC(0-t) at […] [36]: 52.3 µM·h
- Tmax [37]: 4.98 min
